Measurements reported in ChEMBL document CHEMBL4732114, “Design and structural optimization of novel 2H-benzo[h]chromene derivatives that target AcrB and reverse bacterial multidrug resistance” (Eur J Med Chem, 2021).

Columns and labels:
Cell membrane = assay: Induction of outer membrane permeabilization in wild type Escherichia coli BW25113 assessed as increase in nitrocefin hydrolysis at 8 ug/ml in presence of CCCP by spectroscopic analysis; details: dose 8 µg/ml
Procedure, shortened: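 Intact E. coli were treated with 10 μM CCCP to block nitrocefin efflux, then given compound, nothing, or polymyxin B as permeabilizer control. Nitrocefin was added, and hydrolysis by periplasmic β-lactamase was followed as the rise in absorbance at 490 nm. Duplicate experiments were run on different days.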

[1] = target: T1, Multidrug efflux pump subunit AcrB (Escherichia coli (strain K12)) (UniProt P31224); assay: Inhibition of AcrB in multidrug-resistant Escherichia coli BW25113 assessed as potentiation of erythromycin-induced antibacterial activity by measuring fold change in erythromycin MIC at 8 ug/ml by checkerboard titration method relative to erythromycin MIC; details: dose 8.0 µg/ml
T1 sequence (whole entry): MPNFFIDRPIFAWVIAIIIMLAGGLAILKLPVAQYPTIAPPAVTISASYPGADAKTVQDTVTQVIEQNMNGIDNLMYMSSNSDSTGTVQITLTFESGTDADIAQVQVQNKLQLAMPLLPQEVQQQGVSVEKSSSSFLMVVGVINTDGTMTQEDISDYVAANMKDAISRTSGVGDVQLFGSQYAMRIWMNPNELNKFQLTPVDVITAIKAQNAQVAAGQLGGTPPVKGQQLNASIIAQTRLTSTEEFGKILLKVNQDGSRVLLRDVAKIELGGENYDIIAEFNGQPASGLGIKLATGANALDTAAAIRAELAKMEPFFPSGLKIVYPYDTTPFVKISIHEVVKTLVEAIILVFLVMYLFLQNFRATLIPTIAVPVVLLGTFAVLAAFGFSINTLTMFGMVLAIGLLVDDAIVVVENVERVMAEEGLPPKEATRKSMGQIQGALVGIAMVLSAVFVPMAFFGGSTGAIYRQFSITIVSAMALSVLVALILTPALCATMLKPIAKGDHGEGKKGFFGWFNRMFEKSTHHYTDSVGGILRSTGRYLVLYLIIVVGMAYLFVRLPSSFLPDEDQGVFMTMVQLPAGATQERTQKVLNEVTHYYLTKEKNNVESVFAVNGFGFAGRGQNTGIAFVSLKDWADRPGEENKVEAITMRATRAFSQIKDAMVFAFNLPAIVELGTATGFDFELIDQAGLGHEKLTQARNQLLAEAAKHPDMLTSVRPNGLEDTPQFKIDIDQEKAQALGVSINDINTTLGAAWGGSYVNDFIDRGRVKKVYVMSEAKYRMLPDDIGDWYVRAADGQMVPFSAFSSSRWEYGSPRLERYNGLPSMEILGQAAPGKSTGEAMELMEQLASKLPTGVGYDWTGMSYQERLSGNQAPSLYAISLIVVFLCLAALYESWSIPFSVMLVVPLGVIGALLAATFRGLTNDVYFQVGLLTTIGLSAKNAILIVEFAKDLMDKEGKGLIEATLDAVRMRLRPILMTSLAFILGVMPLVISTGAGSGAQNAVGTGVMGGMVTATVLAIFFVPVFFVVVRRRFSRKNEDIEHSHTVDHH

[2] = target: T1, Multidrug efflux pump subunit AcrB (Escherichia coli (strain K12)); assay: Inhibition of AcrB in multidrug-resistant Escherichia coli BW25113 assessed as potentiation of levofloxacin-induced antibacterial activity by measuring fold change in levofloxacin MIC at 128 ug/ml by checkerboard titration method relative to levofloxacin MIC; details: dose 128.0 µg/ml

| SMILES | Activity (Cell membrane) | fold change (FC) [1] | fold change (FC) [2] |
| --- | --- | --- | --- |
| CC1CN(C(=O)c2cc3c(OCc4c(Cl)cccc4Cl)cccc3c3c2CCC(C)(C)O3)CC(C)O1 (stereo not drawn) | Not Active |  |  |
| Cc1ccc(COc2cccc3c4c(c(-c5nnco5)cc23)CCC(C)(C)O4)cc1 |  | 2 | < 16 |
